Reference: ChEMBL document CHEMBL4513216, “Probing the Open Global Health Chemical Diversity Library for Multistage-Active Starting Points for Next-Generation Antimalarials” (ACS Infect Dis, 2020)

Test: Toxicity liver stage against HepG2, at 10uM
Type: cell-based
Design: test concentration 10 uM, cell line HepG2-A16-CD81EGFP
Conditions: human, HepG2-A16-CD81EGFP cells; read-out: INHIBITION
How it was run: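 Uninfected HepG2-A16-CD81EGFP cells, 3 × 10^3 per well, 1536-well, plated on prespotted compound at 10 μM final, parasite-free screening media added to match infected plates; puromycin 10 μM positive, DMSO 0.5% negative; run in parallel with 48 h PbLuc assay at 37 °C, 5% CO2; viability by CellTiter-Glo luminescence, normalized to controls.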
`COc1ccc(CN2CCOC[C@H]2c2nc(-c3ccncc3)c[nH]2)cc1` showed a cytotoxicity at 10 µM of -0.588%. `CN(C)CCCNC(=O)c1nc(Cc2c(Cl)cccc2Cl)no1` showed a cytotoxicity at 10 µM of -0.31%. Work on `O=C(CN1C(=O)CCC1=O)N1CCC(S(=O)(=O)Cc2ccco2)CC1` yielded a cytotoxicity at 10 µM of 3.79%. With `CCOCC(=O)NCC1Cn2nnc(-c3cccc(F)c3)c2CO1` (configuration not stated) the cytotoxicity at 10 µM was -1.29%. Compound `O=C(NCC1CC1)C1=NOC2(CCN(Cc3ccsc3)C2)C1` (configuration not stated) has a cytotoxicity at 10 µM of 1.47%. Work on `Cn1cc(CN2CC[C@H]3OCC[C@@H](C(=O)Nc4cnccn4)[C@@H]3C2)cn1` yielded a cytotoxicity at 10 µM of 4.12%. In the case of `Cc1ccc(S(=O)(=O)NC2CNC(=O)C2)cc1C` (configuration not stated), the cytotoxicity at 10 µM is reported as -21.1%. `COc1ccc(C)cc1NC(=O)Nc1cnc(N2CCN(C)CC2)nc1` gave a cytotoxicity at 10 µM of 5.06%. Compound `O=C1CCSCC(C(=O)N2CCCC2)N1` (configuration not stated) has a cytotoxicity at 10 µM of -9.83%. Compound `O=C1CCSCC(C(=O)N2CCN(C3CCCCC3)CC2)N1` (configuration not stated) has a cytotoxicity at 10 µM of -18.7%. For `CC(C)C(NC(=O)c1cnc(N2CCOCC2)nc1)c1cccs1` (configuration not stated), the cytotoxicity at 10 µM was 9.71%. For `COCCN1CCN(c2nc(O)cc(Cc3ccccc3F)n2)CC1`, the cytotoxicity at 10 µM was -4.52%. For `c1cc(-c2cnc(C3CCNCC3)cn2)n[nH]1`, the cytotoxicity at 10 µM was -2.78%. With `Cc1nccn1CCC1CCN(C(C)C)CC1` the cytotoxicity at 10 µM was -20.7%. Compound `Cn1c(CN2CCOC(CCc3ccncn3)C2)nc2ccccc21` (configuration not stated) has a cytotoxicity at 10 µM of -4.42%. With `c1cc(-c2nnc(C3CCCN(CC4CCCCC4)C3)o2)ccn1` (configuration not stated) the cytotoxicity at 10 µM was -12.1%. For `Cc1nn(C)cc1CN1CCc2c(nc(-c3ccccn3)[nH]c2=O)C1`, the cytotoxicity at 10 µM was -32.1%. `Cc1cc(C)cc(-c2cccc(CC3(C(=O)O)CCOCC3)c2)c1` showed a cytotoxicity at 10 µM of -4.04%. For `Cc1noc(C)c1CN1CCCCC1c1nc(-c2ccccc2)no1` (configuration not stated), the cytotoxicity at 10 µM was -44%. With `Cc1ccc(-c2nc(CC(=O)NCC3CCCN(C(C)C)C3)cs2)o1` (configuration not stated) the cytotoxicity at 10 µM was -53.2%. For `NC(=O)CSCC(=O)NC1(c2cccc(Cl)c2)CC1`, the cytotoxicity at 10 µM was -16.4%. `O=C(Nc1cc(C(F)(F)F)c[nH]c1=O)C1CCCN1` (configuration not stated) showed a cytotoxicity at 10 µM of -7.33%. `Cc1cc(C)n(CCCNC(=O)NCc2c(C)cc(C)[nH]c2=O)n1` showed a cytotoxicity at 10 µM of -1.12%. `COc1ccc(OCc2nc3cc4c(cc3c(=O)o2)OCCCO4)cc1` gave a cytotoxicity at 10 µM of 5.73%. For `CC(C)c1noc(CCCC(=O)N2CCN(C)CC2c2ccccc2)n1` (configuration not stated), the cytotoxicity at 10 µM was -2.89%. `Cc1nn(C)c(C)c1OCC(=O)NCc1cccc(C(=O)O)c1` gave a cytotoxicity at 10 µM of -3.83%. `COCC(=O)N1CCN(Cc2csc(-c3ncccn3)n2)CC1` showed a cytotoxicity at 10 µM of -11.3%. For `Cc1ccc(C(=O)N(C)Cc2ccc(Br)o2)c(=O)[nH]1`, the cytotoxicity at 10 µM was 8.6%. In the case of `O=C(c1ccc(=O)[nH]n1)N1CCc2ccccc21`, the cytotoxicity at 10 µM is reported as 37.9%. For `COc1c(C(=O)N2CCOC(c3cccs3)C2)c(C)nn1C` (configuration not stated), the cytotoxicity at 10 µM was -0.43%. In the case of `CCN(c1cccc(F)c1)S(=O)(=O)c1cc(C(=O)O)cc2c1CCC2`, the cytotoxicity at 10 µM is reported as 10.5%. Work on `CC(Cc1ccco1)NC(=O)CCn1cccn1` (configuration not stated) yielded a cytotoxicity at 10 µM of -6.19%. Work on `Cc1cccc(C2CCCCN2C(=O)CCCS(C)(=O)=O)c1C` (configuration not stated) yielded a cytotoxicity at 10 µM of 4.96%. For `CC(CNC(=O)C1(c2ccc(F)cc2)CC1)CN1CCCC1=O` (configuration not stated), the cytotoxicity at 10 µM was -8.26%. With `Cc1cc(N2CCC(NC(=O)CCc3ccco3)CC2)nc(C)n1` the cytotoxicity at 10 µM was -14.3%. For `CCc1cnccc1C(=O)NC1CCN(C(=O)C2CCCCC2)CC1`, the cytotoxicity at 10 µM was 3.51%. For `Cc1nnc(CN2CCCC2c2ccc(C(C)(C)C)cc2)o1` (configuration not stated), the cytotoxicity at 10 µM was -8.48%. With `Cc1cccc2c1C(=O)NC1(CCOCC1)N2` the cytotoxicity at 10 µM was -42.3%. `COCC(=O)NC1(c2cccc(C(F)(F)F)c2)CCC1` gave a cytotoxicity at 10 µM of -50%. `COC(C)(C)CC(C)NC(=O)NC1CCN(Cc2ccccn2)CC1` (configuration not stated) showed a cytotoxicity at 10 µM of 4.83%. Compound `CCc1nnsc1C(=O)N(C)Cc1ccc(Br)o1` has a cytotoxicity at 10 µM of -48.8%. Compound `CCS(=O)(=O)NCCCNC(=O)N(C)C(C)c1ccccn1` (configuration not stated) has a cytotoxicity at 10 µM of 7.31%. Compound `Cc1noc(Cl)c1CCC(=O)N1CCCCC1Cn1cccn1` (configuration not stated) has a cytotoxicity at 10 µM of -12.6%. `OCC1CCCCN1CCn1ccnc1-c1nc2ccccc2[nH]1` (configuration not stated) showed a cytotoxicity at 10 µM of 8.89%. Compound `Cc1cccc2sc(NC(=O)CN3CCCC4(CC3)CNC(=O)O4)nc12` (configuration not stated) has a cytotoxicity at 10 µM of -4.26%. `Fc1ccc(CC2CCN(Cc3nccs3)CC2)cc1` showed a cytotoxicity at 10 µM of -2.87%. In the case of `CCc1cc(C(C)Nc2nc(-c3cccnc3)nc3c2CNC3)on1` (configuration not stated), the cytotoxicity at 10 µM is reported as 16.9%. Work on `Cc1c[nH]c(CN2CCCCC2CCN(C)C)c(C)c1=O` (configuration not stated) yielded a cytotoxicity at 10 µM of -2.97%. With `CN(CCCc1cnn(C)c1)C(=O)C1CCN(C(=O)C2CCC2)CC1` the cytotoxicity at 10 µM was -11.6%. Work on `O=C(O)[C@@]12CN(c3cnccn3)C[C@@H]1CN(C1CCCC1)C2` yielded a cytotoxicity at 10 µM of -10.3%. For `CN(Cc1cccnc1)c1nccc(N2CCN[C@H]3CS(=O)(=O)C[C@H]32)n1`, the cytotoxicity at 10 µM was 5.82%. For `C[C@@H]1CN(S(=O)(=O)N2CCCC2)CC[C@@]1(O)C1CCOCC1`, the cytotoxicity at 10 µM was 4.49%. `O=C(Cn1nnc(-c2ccc(F)cc2)n1)N1CCOCC(O)C1` (configuration not stated) showed a cytotoxicity at 10 µM of 10.9%. In the case of `CC(C)=CCN1CCC2(CC1)CC(=O)N(Cc1cc(F)cc(F)c1)C2`, the cytotoxicity at 10 µM is reported as 0.308%. `CC(=O)N[C@H]1CCN(c2nc(C)nc3c2c(C)nn3C)C1` showed a cytotoxicity at 10 µM of 4.61%. `CC(C)CC(O)C1CCN(Cc2cnc(-c3cccs3)nc2)CC1` (configuration not stated) gave a cytotoxicity at 10 µM of -3.18%. Work on `CN1CCc2[nH]cnc2C12CCN(Cc1ccc(S(C)(=O)=O)cc1)CC2` yielded a cytotoxicity at 10 µM of -3.72%. With `CC(C)c1cc(C(=O)N2C[C@@H](C)[C@](O)(C3CC3)C2)[nH]n1` the cytotoxicity at 10 µM was 16.3%. Compound `CNc1cc(C)nc(N2C[C@@H](C(=O)O)[C@H](C3CC3)C2)n1` has a cytotoxicity at 10 µM of -0.147%. `Cn1nc(C2CN(C(=O)c3cscn3)C2)c2nccnc21` gave a cytotoxicity at 10 µM of 2.21%. In the case of `Cc1nccc(CN2CC[C@H](Oc3cccc(F)c3)[C@@](C)(O)C2)n1`, the cytotoxicity at 10 µM is reported as 2.84%. With `COc1c(C2CCCN2C(=O)c2cscn2)c(C)nn1C` (configuration not stated) the cytotoxicity at 10 µM was 5.77%. `COCCc1noc(CN2CCCC2Cn2cccn2)n1` (configuration not stated) showed a cytotoxicity at 10 µM of -0.206%. `COc1ccc(-n2ccc(C(=O)NCCN3CCC(C)CC3)n2)cc1` showed a cytotoxicity at 10 µM of -6.48%. `Cc1cc(C[S+]([O-])CC(=O)NCc2ccccc2)no1` (configuration not stated) showed a cytotoxicity at 10 µM of -2.13%. For `Cc1nc(C)n(CC2CCCCN2Cc2nc3ccccc3o2)n1` (configuration not stated), the cytotoxicity at 10 µM was -6.8%. `Cc1cc(NC(=O)CN2CCCC2Cn2nc(C)nc2C)n(C)n1` (configuration not stated) gave a cytotoxicity at 10 µM of -2.49%. For `CCCNC(=O)C(C)N1CCC(C(=O)Nc2cnn(CC)c2)CC1` (configuration not stated), the cytotoxicity at 10 µM was -5.36%. With `c1sc(C2CCCCC2)nc1CN1CCn2c(nnc2C2CC2)C1` the cytotoxicity at 10 µM was -6.61%. Work on `COCCCC(=O)NS(=O)(=O)c1ccc2c(c1)OCCCO2` yielded a cytotoxicity at 10 µM of -2.77%. Compound `Cc1nccn1C1CCCN(C(=O)c2ccc3c(c2)nnn3C)C1` (configuration not stated) has a cytotoxicity at 10 µM of -7.89%. Compound `Cc1nnc(NCc2cccnc2N(C)C)c(C#N)c1C` has a cytotoxicity at 10 µM of -4.94%. `Cc1ncc2c(n1)CCN(Cc1nc3ccccc3o1)C2` showed a cytotoxicity at 10 µM of 1.66%. Compound `Cc1cnn(CC2CCCN2c2nn3cc(C)nc3s2)c1` (configuration not stated) has a cytotoxicity at 10 µM of -2.84%. With `Cc1ccc(OCCCNC(=O)NC(C)c2nncn2C)cc1` (configuration not stated) the cytotoxicity at 10 µM was -3.83%. Compound `Cc1cc(-c2cnn(CCNC(=O)c3cccnc3)c2C2CC2)on1` has a cytotoxicity at 10 µM of 0.565%. `c1ccc(NCc2cn3c(n2)CN(Cc2cccnc2)CC3)nc1` gave a cytotoxicity at 10 µM of 1.52%. Compound `O=C(CCC1CCCC1)NCCn1nc(C2CCNC2)c2cccnc21` (configuration not stated) has a cytotoxicity at 10 µM of -2.83%. For `O=C(N1CCOCC1)[C@@]12CCO[C@@H]1CCN(C1CCOCC1)C2`, the cytotoxicity at 10 µM was 5.83%. Work on `CC(C)N1CCO[C@H]2CN(C(=O)c3ccoc3)C[C@H]21` yielded a cytotoxicity at 10 µM of -0.207%. `CC(C)N(C)Cc1ncn2c1CN(S(=O)(=O)c1cccs1)CCC2` gave a cytotoxicity at 10 µM of 3.62%. In the case of `O=C(c1ccccn1)N1Cc2nccn2CC(CN2CCOCC2)C1` (configuration not stated), the cytotoxicity at 10 µM is reported as 2.16%.
